Experiment [1] concerns the target T1, Histone deacetylase (Homo sapiens) (UniProt Q13547+O15379+Q9UBN7+Q92769+Q9UQL6+Q8WUI4+Q9BY41+Q96DB2+P56524+Q9UKV0+Q969S8). Briefly: Inhibition of HDAC in human HCT-116 cells assessed increase in global histone H3 lysine 9 acetylation at 100 nM incubated for 24 hrs by Western blot analysis. The format is cell-based. In short, it runs like this:
(§1)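 HCT116 cells exposed 24 h at 10 nM, 100 nM or 1 μM; global histone H3 lysine 9 acetylation detected by Western blot.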

The test system of experiment [2] is Panel NCI-60 (60 carcinoma cell lines). Briefly: Growth inhibition of human NCI-60 cells assessed as cell growth at 10 uM. The format is functional. The conditions noted are these: read-out: Activity. In short, it runs like this: (§2)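 NCI-60 human tumour cell line panel; initial single-dose screen at 10 μM, growth inhibition reported per cell line.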
Experiment [3] concerns the target T2, Histone deacetylase 3 (Homo sapiens, UniProt O15379). Briefly: Inhibition of recombinant HDAC3 (unknown origin) at 2 uM incubated for 15 mins before substrate addition and measured after 30 to 45 mins by HDAC-Glo substrate. An outline of the steps: (§3)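 HDAC isoforms captured from HeLa cell lysate with plate-bound isoform-specific antibodies (lysate 100 µg/mL for HDAC1/2, 1 mg/mL for HDAC3/6); inhibitor in DMSO preincubated 15 min at room temperature, then HDAC-Glo substrate/developer 30–45 min; luminescence, background-corrected against no-antibody wells; % activity vs DMSO control; at least two independent trials, mean ± standard error. Concentrations are final.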

Experiment [4] deals with T3, Histone deacetylase 1 (Homo sapiens, UniProt Q13547). Briefly: Inhibition of recombinant HDAC1 (unknown origin) at 2 uM incubated for 15 mins before substrate addition and measured after 30 to 45 mins by HDAC-Glo substrate. In short, it runs like this:
as §3

The target in experiment [5] is T4, Histone deacetylase 2 (Homo sapiens, UniProt Q92769). Briefly: Inhibition of recombinant HDAC2 (unknown origin) at 2 uM incubated for 15 mins before substrate addition and measured after 30 to 45 mins by HDAC-Glo substrate. In short, it runs like this: as §3
T4 sequence (Q92769 whole entry): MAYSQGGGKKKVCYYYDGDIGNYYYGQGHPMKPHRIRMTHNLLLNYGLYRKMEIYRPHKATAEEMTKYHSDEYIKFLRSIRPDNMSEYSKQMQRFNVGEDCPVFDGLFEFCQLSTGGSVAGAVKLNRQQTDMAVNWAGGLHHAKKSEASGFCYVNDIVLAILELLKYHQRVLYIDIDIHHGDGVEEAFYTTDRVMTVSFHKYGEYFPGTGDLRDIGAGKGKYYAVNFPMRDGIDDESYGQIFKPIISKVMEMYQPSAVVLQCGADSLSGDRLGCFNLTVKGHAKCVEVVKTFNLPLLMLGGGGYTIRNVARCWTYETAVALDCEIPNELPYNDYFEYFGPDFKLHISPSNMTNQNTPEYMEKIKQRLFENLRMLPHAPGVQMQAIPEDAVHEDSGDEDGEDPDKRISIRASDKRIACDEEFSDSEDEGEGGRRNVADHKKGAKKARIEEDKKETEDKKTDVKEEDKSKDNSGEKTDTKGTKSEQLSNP
The subject of another experiment is HCT-116. Briefly: Growth inhibition of human HCT-116 cells incubated for 96 hrs by MTS assay. In kind it is functional. (In general: Formazan colour is commonly taken as a measure of viable cells.)
Experiment [6] concerns the target T3, Histone deacetylase 1. Briefly: Inhibition of recombinant HDAC1 (unknown origin) at 250 nM incubated for 15 mins before substrate addition and measured after 30 to 45 mins by HDAC-Glo substrate. An outline of the steps: as §3
The target of experiment [7] is T2, Histone deacetylase 3. Briefly: Inhibition of recombinant HDAC3 (unknown origin) at 250 nM incubated for 15 mins before substrate addition and measured after 30 to 45 mins by HDAC-Glo substrate. In short, it runs like this:
as §3

The target of experiment [8] is T1, Histone deacetylase (Homo sapiens). Briefly: Inhibition of HDAC in human HCT-116 cells assessed increase in global histone H3 lysine 9 acetylation at 10 nM incubated for 24 hrs by Western blot analysis. In kind it is cell-based. An outline of the steps: as §1
Experiment [9] has as its target T4, Histone deacetylase 2. Briefly: Inhibition of recombinant HDAC2 (unknown origin) at 250 nM incubated for 15 mins before substrate addition and measured after 30 to 45 mins by HDAC-Glo substrate. In short, it runs like this: as §3
The test system of experiment [10] is Panel NCI-60 (60 carcinoma cell lines). Briefly: Growth inhibition of human NCI-60 cells at 10 uM. The conditions noted are these: read-out: GI. In kind it is functional. In short, it runs like this:
as §2

Experiment [11] concerns the target T3, Histone deacetylase 1. Briefly: Inhibition of recombinant HDAC1 (unknown origin) at 1 uM incubated for 15 mins before substrate addition and measured after 30 to 45 mins by HDAC-Glo substrate. In short, it runs like this:
as §3

The target in experiment [12] is T4, Histone deacetylase 2. Briefly: Inhibition of recombinant HDAC2 (unknown origin) at 1 uM incubated for 15 mins before substrate addition and measured after 30 to 45 mins by HDAC-Glo substrate. An outline of the steps: as §3
Experiment [13] addresses T2, Histone deacetylase 3. Briefly: Inhibition of recombinant HDAC3 (unknown origin) at 1 uM incubated for 15 mins before substrate addition and measured after 30 to 45 mins by HDAC-Glo substrate. In short, it runs like this: as §3
Experiment [14] has as its target T4, Histone deacetylase 2. Briefly: Inhibition of recombinant HDAC2 (unknown origin)incubated for 15 mins before substrate addition and measured after 30 to 45 mins by HDAC-Glo substrate. In short, it runs like this:
as §3

The target of experiment [15] is T3, Histone deacetylase 1. Briefly: Inhibition of recombinant HDAC1 (unknown origin) incubated for 15 mins before substrate addition and measured after 30 to 45 mins by HDAC-Glo substrate. An outline of the steps:
as §3

The target in experiment [16] is T2, Histone deacetylase 3. Briefly: Inhibition of recombinant HDAC3 (unknown origin)incubated for 15 mins before substrate addition and measured after 30 to 45 mins by HDAC-Glo substrate. An outline of the steps:
as §3

For experiment [17], the species on record is Homo sapiens. Briefly: Selectivity index, ratio of IC50 for recombinant HDAC6 (unknown origin) to IC50 for recombinant HDAC1 (unknown origin).
The species entered for experiment [18] is Homo sapiens. Briefly: Selectivity index, ratio of IC50 for recombinant HDAC6 (unknown origin) to IC50 for recombinant HDAC2 (unknown origin).
The species named for experiment [19] is Homo sapiens. Briefly: Selectivity index, ratio of IC50 for recombinant HDAC6 (unknown origin) to IC50 for recombinant HDAC3 (unknown origin).

Structures are written as SMILES. Calls of active or inactive are those of the source. The rule behind the calls is not given here.

T2 sequence (O15379 whole entry, canonical isoform): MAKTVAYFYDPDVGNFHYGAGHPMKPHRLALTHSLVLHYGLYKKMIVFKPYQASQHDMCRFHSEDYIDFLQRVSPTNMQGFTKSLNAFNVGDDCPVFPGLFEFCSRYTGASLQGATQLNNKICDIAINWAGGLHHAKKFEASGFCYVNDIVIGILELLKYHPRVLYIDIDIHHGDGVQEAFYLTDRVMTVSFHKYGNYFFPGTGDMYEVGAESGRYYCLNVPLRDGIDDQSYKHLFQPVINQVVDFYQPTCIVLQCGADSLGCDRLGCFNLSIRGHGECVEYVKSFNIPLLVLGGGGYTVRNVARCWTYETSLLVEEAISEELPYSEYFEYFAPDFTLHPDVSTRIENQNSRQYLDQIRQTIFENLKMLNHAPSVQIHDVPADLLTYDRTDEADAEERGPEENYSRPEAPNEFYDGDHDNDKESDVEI
T3 sequence (Q13547 whole entry): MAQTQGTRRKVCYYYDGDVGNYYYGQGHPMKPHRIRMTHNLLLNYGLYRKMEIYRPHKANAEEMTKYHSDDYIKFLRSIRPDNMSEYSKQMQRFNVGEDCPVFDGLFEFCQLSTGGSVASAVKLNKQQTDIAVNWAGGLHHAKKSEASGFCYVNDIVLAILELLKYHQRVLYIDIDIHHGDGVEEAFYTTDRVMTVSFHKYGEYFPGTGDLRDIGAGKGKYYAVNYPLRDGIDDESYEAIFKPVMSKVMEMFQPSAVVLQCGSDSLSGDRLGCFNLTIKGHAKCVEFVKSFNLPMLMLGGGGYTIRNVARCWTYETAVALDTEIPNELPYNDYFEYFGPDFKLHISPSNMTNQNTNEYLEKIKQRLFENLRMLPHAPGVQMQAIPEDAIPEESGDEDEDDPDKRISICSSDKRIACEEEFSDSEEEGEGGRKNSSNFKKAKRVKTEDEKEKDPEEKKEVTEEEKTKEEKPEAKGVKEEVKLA

Turning to `CCCCCCCC(=O)SCC/C=C/[C@@H]1CC(=O)NCc2cccc(n2)CN(Cc2cccc3ccccc23)CC(=O)N[C@@H](C(C)C)C(=O)O1`, the inhibition entry in experiment [1] was “inactive”. The growth at 10 µM in experiment [2] came out at 34.9%. In addition, the inhibition entry on Histone deacetylase 3 [3], on Histone deacetylase 1 [4] and at Histone deacetylase 2 [5] was “Active” each time. Also, in the experiment on HCT-116, the GI50 (as a rule, the concentration that inhibits growth by half) was more than 5 µM.

As to `CCCCCCCC(=O)SCC/C=C/[C@@H]1CC(=O)NCc2cccc(n2)CN(Cc2ccc(OC)cc2)CC(=O)N[C@@H](C(C)C)C(=O)O1`, the inhibition entry on Histone deacetylase 1 [6], at Histone deacetylase 3 [7] and at Histone deacetylase 2 [9] was “inactive” each time. Further, the “Increase in histone H3K9 acetylation (qualitative call)” value (shortened to “Increase in histone H3K9 acetylation”) in experiment [8] was “Active”. Further, the growth at 10 µM in experiment [2] came out at 5.41%. This compound also gave a GI50 in the experiment on HCT-116 of 4.25 µM.

On to `CCCCCCCC(=O)SCC/C=C/[C@@H]1CC(=O)NCCOCCOCC(=O)N[C@@H](C(C)C)C(=O)O1`, for which the inhibition entry (in experiment [1]; at Histone deacetylase 3 [3]; on Histone deacetylase 1 [4]; at Histone deacetylase 2 [5]) was “Active” in each case. Moreover, in [2], the growth at 10 µM was determined as 38.6%. The inhibition of growth at 10 µM in experiment [10] was 60%. This compound yielded a GI50 in the experiment with HCT-116 of 0.75 µM.

For `CCCCCCCC(=O)SCC/C=C/[C@@H]1CC(=O)NCc2cccc(n2)CN(Cc2ccc(C(F)(F)F)cc2)CC(=O)N[C@@H](C(C)C)C(=O)O1`, in experiment [8], the “Increase in histone H3K9 acetylation” value is “Active”. In experiment [2], the growth at 10 µM stood at 0.43%. Moreover, the inhibition result at Histone deacetylase 1 [11], on Histone deacetylase 2 [12] and at Histone deacetylase 3 [13] was “inactive” in each case. The same compound showed a GI50 in the experiment with HCT-116 of 3.2 µM.

As for `CCCCCCCC(=O)SCC/C=C/[C@@H]1CC(=O)NCc2nc(cs2)C2=N[C@@](C)(CS2)C(=O)N[C@@H](C(C)C)C(=O)O1` [LARGAZOLE], the “Increase in histone H3K9 acetylation” value in experiment [8] is “Active”. In addition, the results for the IC50 at Histone deacetylase 2 [14] and on Histone deacetylase 1 [15] were 0.064 µM and 0.061 µM, respectively. The inhibition of growth at 10 µM in experiment [10] is 60%. Moreover, in the experiment with HCT-116, the GI50 was 0.065 µM.

Regarding `CCCCCCCC(=O)SCC/C=C/[C@@H]1CC(=O)NCc2cccc(n2)CN(C)CC(=O)N[C@@H](C(C)C)C(=O)O1`, the inhibition entry in experiment [1] is “Active”. The growth at 10 µM in [2] worked out at 40.8%. Moreover, the inhibition of growth at 10 µM in [10] worked out at 60%. Moreover, the GI50 in the experiment with HCT-116 is 0.8 µM.

With `CCCCCCCC(=O)SCC/C=C/[C@@H]1CC(=O)NCc2cccc(n2)CN(Cc2ccccc2)CC(=O)N[C@@H](C(C)C)C(=O)O1`, the inhibition result at Histone deacetylase 1 [6], on Histone deacetylase 3 [7] and on Histone deacetylase 2 [9] was “inactive” throughout. The “Increase in histone H3K9 acetylation” value in experiment [8] is “Active”. Moreover, the growth at 10 µM in experiment [2] is -4.39%. This compound registered a GI50 with HCT-116 of more than 5 µM.

For the compound `CCCCCCCC(=O)SCC/C=C/[C@@H]1CC(=O)NCc2cccc(n2)CN(Cc2ccc(Cl)cc2)CC(=O)N[C@@H](C(C)C)C(=O)O1`, the inhibition entry on Histone deacetylase 1 [6], on Histone deacetylase 3 [7] and at Histone deacetylase 2 [9] was “inactive” throughout. Also, in experiment [8], the “Increase in histone H3K9 acetylation” value was “Active”. The growth at 10 µM in experiment [2] came out at 1.42%. This compound showed a GI50 in the experiment on HCT-116 of 2.67 µM.

Regarding `CCCCCCCC(=O)SCC/C=C/[C@@H]1CC(=O)NCc2cccc(n2)-c2cccc(n2)C(=O)N[C@@H](C(C)C)C(=O)O1`, the inhibition entry on Histone deacetylase 1 [6], at Histone deacetylase 3 [7] and on Histone deacetylase 2 [9] was “Active” each time. Also, in experiment [8], the “Increase in histone H3K9 acetylation” value was “Active”. Also, the growth at 10 µM in [2] is -16.2%. For the same compound, the IC50 (as a rule, the midpoint of a concentration-inhibition curve) on Histone deacetylase 2 [14] was found to be 0.028 µM; on Histone deacetylase 3 [16] it was 0.027 µM; on Histone deacetylase 1 [15], 0.021 µM. Besides, the values for the Ratio IC50 in the experiment filed under Homo sapiens [17], in the experiment filed under Homo sapiens [18] and in the experiment filed under Homo sapiens [19] were 619, 464 and 481, respectively. In the experiment with HCT-116, this compound yielded a GI50 of 0.075 µM.
